Measured values published in ChEMBL document CHEMBL2346548, “Design, synthesis, and structure-activity relationship studies of tryptanthrins as antitubercular agents” (J Nat Prod, 2013).
Values after ≈ are worked out from the molar mass of the structure shown.

Assays:
[1] = system: Mycobacterium tuberculosis; test: Antitubercular activity against Mycobacterium tuberculosis H37Rv incubated at 37 degC for 7 days by microplate alamar blue assay; type: functional; settings: for MIC: Mycobacterium tuberculosis, H37Rv, 168 h
In short: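 Mtb H37Rv was grown in 7H9 broth with glycerol, Casitone, 10% OADC and 0.05% Tween 80 to OD600 0.4. Compounds were 2-fold serially diluted from DMSO stocks in 7H9, and wells were inoculated at 2 × 10⁵ CFU/mL. After 7 days at 37 °C, Alamar Blue was added and read after a further 24 h. MIC was the lowest concentration preventing the blue-to-pink change.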

[2] = system: Mycobacterium tuberculosis; test: Antitubercular activity against Mycobacterium tuberculosis H37Rv incubated at 37 degC for 14 days in presence of 40% human serum by microplate alamar blue assay; type: functional; settings: 336 h
In short: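 This is the MABA run in 7H9 broth containing 40% human serum. Compounds were 2-fold serially diluted, and wells were inoculated with H37Rv at 2 × 10⁵ CFU/mL. Incubation was at 37 °C for 14 days, then Alamar Blue was added. MIC was the lowest concentration preventing the blue-to-pink colour change.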

[3] = system: Vero; test: Cytotoxicity against african green monkey Vero cells; type: cell-based, Chlorocebus sabaeus
[4] = system: Mycobacterium tuberculosis; test: Antitubercular activity against non-replicating Mycobacterium tuberculosis H37Rv incubated for 10 days by LORA method; type: functional; settings: 240 h
In short: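 H37Rv carrying pFCA-luxAB was adapted to low oxygen by gradual self-depletion in a sealed, slowly stirred flask. It was then exposed to compounds for 10 days under anaerobic conditions. Cultures recovered for 28 h in ambient oxygen before n-decanal substrate was added and luminescence read. MIC was the lowest concentration giving a 90% reduction in luminescence versus untreated controls.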

[5] = Chlorocebus sabaeus, Vero, read-out: IC50

SMILES | MIC [1] [µg/mL] | MIC [2] [µg/mL] | IC50 [3, 5] [µg/mL] | MBC90 [1] [µg/mL] | IC50 ([3]; vero) | MIC90 [4] [µg/mL]
Nc1ccc2c(c1)C(=O)c1nc3ccccc3c(=O)n1-2 | 8 (≈ 30.4 µM) | 16 |  |  |  | 
O=C1c2ccc(N3CCOCC3)cc2-n2c1nc1ccncc1c2=O | 32 (≈ 95.7 µM) | > 32 | > 20 |  |  | 
O=C1c2ccc(N3CCNCC3)cc2-n2c1nc1ccccc1c2=O | 0.5 (≈ 1.5 µM) | > 2 | > 2 | >2 |  | 
O=C1c2ccc(N3CCOCC3)cc2-n2c1nc1ncccc1c2=O |  |  |  |  | ND(Insoluble) | 
Cl.O=C1c2ccc(N3CCNCC3)cc2-n2c1nc1ccccc1c2=O | 8 | 8 | 16 | >16 |  | 
O=C1c2cc(Cl)ccc2-n2c1nc1ccncc1c2=O | 0.25 (≈ 0.881 µM) | 0.25 | 8.5 (≈ 30 µM) |  |  | 0.68 (≈ 2.4 µM)
O=C1c2ccc(N3CCCCC3)cc2-n2c1nc1ccncc1c2=O | 16 (≈ 48.1 µM) | > 32 | 20 (≈ 60.2 µM) |  |  | 
O=C1c2cc(OC(F)(F)F)ccc2-n2c1nc1ncccc1c2=O | 0.25 (≈ 0.75 µM) | 0.5 | 7.6 (≈ 22.8 µM) |  |  | 2.5 (≈ 7.5 µM)
O=C1c2cc([N+](=O)[O-])ccc2-n2c1nc1ncccc1c2=O | 0.5 (≈ 1.7 µM) | 4 | < 0.2 | 4 (≈ 13.6 µM) |  | 
O=C1C2=Nc3ccncc3CN2c2ccc(OC(F)(F)F)cc21 | 2 (≈ 6.26 µM) |  | 5.2 (≈ 16.3 µM) |  |  | 9 (≈ 28.2 µM)
COc1ccc2c(c1)C(=O)c1nc3ccccc3c(=O)n1-2 | 1 (≈ 3.59 µM) | 2 | 5.5 (≈ 19.8 µM) | 0.5 (≈ 1.8 µM) |  | 
O=C1c2ccc(N3CCCCC3)cc2-n2c1nc1ccccc1c2=O | > 128 | > 128 | 18 (≈ 54.3 µM) |  |  | 
O=C1c2ccccc2-n2c1nc1ccc([N+](=O)[O-])cc1c2=O | 16 (≈ 54.6 µM) | 32 | 64 (≈ 218 µM) | 32 (≈ 109 µM) |  | 
CCN(CCN(C)C)c1ccc2nc3n(c(=O)c2c1)-c1ccc(Cl)cc1C3=O | 16 (≈ 40.3 µM) | 16 | 32 (≈ 80.6 µM) | 4 (≈ 10.1 µM) |  | 
O=C1c2ccc(N3CCNCC3)cc2-n2c1nc1ccncc1c2=O | > 4 | > 4 | 11 (≈ 33 µM) |  |  | 
CC(C)(C)OC(=O)N1CCN(c2ccc3c(c2)-n2c(nc4ccncc4c2=O)C3=O)CC1 | 16 (≈ 36.9 µM) | > 32 | 24 (≈ 55.4 µM) |  |  | 
O=C1c2cc(Br)ccc2-n2c1nc1ncccc1c2=O | 16 (≈ 48.8 µM) | 32 | > 20 |  |  | 
O=C1c2ccc(Cl)cc2-n2c1nc1ccncc1c2=O | 0.125 (≈ 0.441 µM) | 1 | 9 (≈ 31.7 µM) |  |  | 
O=C1C2=Nc3ncccc3CN2c2ccc(Cl)cc21 | 16 (≈ 59.3 µM) |  | > 10 |  |  | 
O=C1c2ccc(N3CCC(O)CC3)cc2-n2c1nc1ccccc1c2=O | 16 (≈ 46.1 µM) | 16 | 31 (≈ 89.2 µM) |  |  | 

SMILES | MIC [1] [µg/mL] | MIC [2] [µg/mL] | IC50 [3, 5] [µg/mL] | MBC90 [1] [µg/mL] | IC50 ([3]; vero) | MIC90 [4] [µg/mL]
O=C1c2ccc(N3CCCCC3)cc2-n2c1nc1ncccc1c2=O | 4 (≈ 12 µM) | 16 | 81 (≈ 244 µM) |  |  | 
O=C1C2=Nc3ncccc3CN2c2ccccc21 | 32 (≈ 136 µM) |  | 4.8 (≈ 20.4 µM) |  |  | 
CCOC(=O)c1ccc2c(c1)C(=O)c1nc3c(OC)cccc3c(=O)n1-2 | 0.125 (≈ 0.357 µM) | 4 | 16 (≈ 45.7 µM) | 1 (≈ 2.85 µM) |  | 
O=C1c2ccccc2-n2c1nc1ncccc1c2=O | 4 (≈ 16 µM) | 8 | 24 (≈ 96.3 µM) |  |  | 23 (≈ 92.3 µM)
O=C1c2cc(C(=O)N3CCOCC3)ccc2-n2c1nc1ccccc1c2=O | 8 (≈ 22.1 µM) | 32 | > 10 |  |  | > 10
O=C1c2cc(OC(F)(F)F)ccc2-n2c1nc1ccncc1c2=O | 0.063 (≈ 0.189 µM) | 0.5 | 5.7 (≈ 17.1 µM) | 0.125 (≈ 0.375 µM) |  | 0.64 (≈ 1.92 µM)
O=C1c2cc(OC(F)(F)F)ccc2-n2c1nc1cnccc1c2=O | 0.125 (≈ 0.375 µM) | 0.25 | 5.4 (≈ 16.2 µM) |  |  | 1.5 (≈ 4.5 µM)
O=C1C2=Nc3ccccc3CN2c2ccccc21 | 1 (≈ 4.27 µM) | 2 | 42 (≈ 179 µM) |  |  | 20 (≈ 85.4 µM)
O=C1c2ccccc2-n2c1nc1ccncc1c2=O | 0.5 (≈ 2.01 µM) | 0.25 | 5.3 (≈ 21.3 µM) |  |  | 1.6 (≈ 6.42 µM)
O=C1C2=Nc3ccccc3CN2c2ccc(OC(F)(F)F)cc21 | 0.125 (≈ 0.393 µM) | 0.5 | 1.3 (≈ 4.08 µM) |  |  | 
CC(C)(C)OC(=O)N1CCN(c2ccc3c(c2)-n2c(nc4ncccc4c2=O)C3=O)CC1 |  |  |  |  | ND(Insoluble) | 
O=C1c2ccc(N3CCCC3)cc2-n2c1nc1ccccc1c2=O |  |  |  |  | ND(Insoluble) | 
CS(=O)(=O)Nc1ccc2c(c1)C(=O)c1nc3ccccc3c(=O)n1-2 | 4 (≈ 11.7 µM) | > 8 | > 8 | 2 (≈ 5.86 µM) |  | 
O=C1c2cc(F)ccc2-n2c1nc1ncccc1c2=O | 1 (≈ 3.74 µM) | 2 | 0.3 (≈ 1.12 µM) | 1 (≈ 3.74 µM) |  | 
O=C1C2=Nc3ccncc3CN2c2ccccc21 | 16 (≈ 68 µM) |  | > 20 |  |  | > 20
O=C1c2ccc(Cl)cc2-n2c1nc1ncccc1c2=O | 1 (≈ 3.53 µM) | 2 | 7 (≈ 24.7 µM) |  |  | 
O=C1c2ccc(N3CCC(O)C3)cc2-n2c1nc1ccccc1c2=O (stereo not given) | 8 (≈ 24 µM) | 8 | 27 (≈ 81 µM) |  |  | 
O=C1C2=Nc3ncccc3CN2c2ccc(OC(F)(F)F)cc21 | 16 (≈ 50.1 µM) |  | 4.4 (≈ 13.8 µM) |  |  | 
O=C1C2=Nc3ccncc3CN2c2ccc(Cl)cc21 | 2 (≈ 7.42 µM) |  | 3.7 (≈ 13.7 µM) |  |  | 8.3 (≈ 30.8 µM)
